MC4R antag cAMP = human MC4R antagonism in cAMP assay | MC4R-expressing cells, MTII-stimulated cAMP, LANCE TR-FRET | inhibition, % at 6.5 µM | 360,000 compounds, 0.48% hits;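 active = inhibition above its plate's cutoff, the mean of tested wells on that plate plus 3 SD, cut at about 29% in these data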
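System: U2OS cells stably expressing human melanocortin 4 receptor (MC4R). Reagent: Melanotan II challenge after compound preincubation. Doses: 6.5 µM. Times: 30-min compound, 1-h challenge, 1-h detection, room temperature. Measured by: TR-FRET with Eu-cAMP and labeled anti-cAMP, 671 nm. Replicates: singlicate.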
MC4R ag barr = human MC4R agonism via beta-arrestin. AID 540308. 360,000 compounds, 0.98% hits. activation, % at 8.9 µM. P32245. U2OS MC4R beta-arrestin complementation, luminescence; percent of melanotan II response, DMSO zero;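 active = activation above a per-plate cutoff, the mean activation of sample wells on that plate plus 3 SD, cut at about 8% in these data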
SMARCA2 act = increases SMARCA2 function in MMTV reporter cells; MG213 cells, MMTV-luciferase reporter, dexamethasone, overnight; activation, % at 9.1 µM; 370,000 compounds, 1% hits; AID 652017; in the data active = activation above about 7.8%
ATG4B inhibitor = inhibitors of human ATG4B cysteine protease | Q9Y4P1 | ATG4B cleavage of LC3-PLA2, NBD-HPC fluorescence, 1 h | inhibition, % at 8.33 µM | 340,000 compounds, 0.51% hits; in the data active = inhibition above about 40%
Target sequence (Q9Y4P1 whole entry, looked up): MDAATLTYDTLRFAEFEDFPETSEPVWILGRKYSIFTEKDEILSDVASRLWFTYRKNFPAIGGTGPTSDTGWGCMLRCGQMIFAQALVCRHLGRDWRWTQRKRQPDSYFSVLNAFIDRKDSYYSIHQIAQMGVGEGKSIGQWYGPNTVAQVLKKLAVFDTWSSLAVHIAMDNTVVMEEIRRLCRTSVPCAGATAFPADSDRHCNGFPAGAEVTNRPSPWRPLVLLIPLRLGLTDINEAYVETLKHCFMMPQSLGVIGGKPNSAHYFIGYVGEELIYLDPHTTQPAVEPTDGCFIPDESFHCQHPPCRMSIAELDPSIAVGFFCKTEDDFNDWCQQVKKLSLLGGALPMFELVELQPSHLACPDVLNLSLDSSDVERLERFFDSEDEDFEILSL
MPTP inh = blocks calcium-induced mitochondrial swelling. isolated mouse mitochondria, Ca2+ swelling absorbance, 30 min. inhibition, % at 10 µM. 360,000 compounds, 1.4% hits. AID 602449;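 active = inhibition of 50% or more, scaled per plate between neutral and stimulator controls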
ATG4B confirm = ATG4B (human) inhibition, single-dose confirmed | shares compounds with ATG4B inhibitor | ATG4B protease fluorescent substrate cleavage assay | 320 compounds, 92% hits | inhibition, % at 8.33 µM; in the data active = inhibition above about 39%
PLA2 counter = inhibits human PLA2, flagging false ATG4B inhibitors | shares compounds with ATG4B inhibitor | purified PLA2, NBD-C6-HPC fluorescence, 45 min | 1,600 compounds, 66% hits | inhibition, % at 8.33 µM; in the data active = inhibition above about 50%
Target sequence (P04054 whole entry, looked up): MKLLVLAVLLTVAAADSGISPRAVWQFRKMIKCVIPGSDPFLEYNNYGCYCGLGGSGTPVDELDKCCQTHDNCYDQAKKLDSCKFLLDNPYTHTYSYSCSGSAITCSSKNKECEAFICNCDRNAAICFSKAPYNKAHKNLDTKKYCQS
Numbers stand for hits; . = inactive; / = not tested or not shown. Only some compounds are listed: those with a hit (about 4.1% of all), similar ones and a draw of the others.

SMILES	MC4R antag cAMP	MC4R ag barr	SMARCA2 act	ATG4B inhibitor	MPTP inh	PLA2 counter	others
COc1ccc(NC(=O)CSc2nnc(NC(=O)C3CCC3)s2)cc1	.	.	.	.	.	/
Cc1ccccc1NC(=O)c1ccc(NS(=O)(=O)c2cc(C(C)(C)C)cc(C)c2C)cc1	.	.	.	47	.	.
Cc1cc(C=C2C(=O)c3ccccc3C2=O)c(C)n1-c1ccccc1	.	.	.	45	.	.	ATG4B confirm=67
O=C1C2C(C(=O)N1c1nccs1)C1C=CC2C12CC2 (stereo not given)	.	.	.	.	.	/
CC(C)C(Sc1nc(-c2ccccc2)cc(-c2ccccc2)c1C#N)C(=O)O (stereo not given)	.	.	.	46	.	.	ATG4B confirm=61
CC(C)(C)c1ccc(-c2n[nH]c(=S)n2Cc2ccccc2)cc1	.	.	.	.	.	/
COc1ccc(-c2cc(-c3ccccc3)nc(SC(C)C(=O)O)c2C#N)cc1 (stereo not given)	.	.	.	.	.	/
O=C(O)c1cccc(NC(=S)NCc2ccccc2)c1	.	.	.	.	.	/
O=C(O)c1ccccc1NS(=O)(=O)c1ccc(NNC(=S)Nc2ccc(OC(F)F)cc2)c([N+](=O)[O-])c1	.	.	.	50.5	.	64.3
COc1ccc(C(=O)Nc2cccc(/C=C(\CCC(=O)O)c3nc4ccccc4s3)c2)cc1	.	.	.	58.9	.	74.1
CSc1n[nH]c2nc3c(c(=O)n12)C1(CCCCC1)Cc1ccccc1-3	.	.	.	42.0	.	.	ATG4B confirm=45.9
Cc1ccc(N2CC(O)=C(c3nc4ccccc4c(=O)[nH]3)C2=N)cc1C	.	.	.	46	.	.
Nc1nn(-c2ccccc2)c(N)c1N=Nc1ccc2c(c1)OCO2	.	.	.	41	.	.	ATG4B confirm=76
COc1ccc(-c2nc(CS(=O)(=O)CC(=O)NCc3ccccc3Br)c(C)o2)cc1	.	.	.	84	.	92
O=C(CSc1ccc(Br)c2cccc(Cl)c12)Nc1ccc(S(=O)(=O)Nc2nccs2)cc1	.	.	.	48	.	53
O=C(CO/N=C/c1ccc(Cl)cc1Cl)NNC(=O)c1cccc(Cl)c1	.	.	.	.	.	/
CC(C)CN1C(=O)[C@]2(CC(=O)N(C)C2c2ccccc2)c2cc(-n3cc(CO)nn3)ccc21 (stereo not given in full)	/	/	.	/	/	/
COc1ccc(OC)c(-c2cc(C(=O)N3CCCc4ccccc43)no2)c1	.	.	.	47.3	.	.	ATG4B confirm=68.3
Cc1ccc(CN2CC=CCS2(=O)=O)cc1	/	/	.	/	/	/
N=C1SC(c2ccccc2)C(=O)N1c1ncc(Cc2ccccc2Cl)s1 (stereo not given)	.	.	.	79	.	80
COC(=O)[C@H](CC(C)C)N(Cc1cn(Cc2ccc(C)cc2)nn1)S(=O)(=O)c1ccc(F)cc1Br	/	/	.	/	/	/
COCCn1c(SCc2cc(C(C)=O)ccc2OC)nc2cc(Cl)ccc2c1=O	.	.	.	63	.	63
COc1ccc(N2C(=O)c3n[nH]c(C)c3C2c2ccccc2)cc1 (stereo not given)	/	/	.	/	/	/
COC(=O)C1CN(Cc2ccccc2)CCS(=O)(=O)N1Cc1ccc(Cl)cc1 (stereo not given)	/	/	.	/	/	/
COc1ccc(C(C)=O)cc1CSc1nc2ccccc2c(=O)n1-c1ccccc1C	.	.	.	53	.	81
SMILES	MC4R antag cAMP	MC4R ag barr	SMARCA2 act	ATG4B inhibitor	MPTP inh	PLA2 counter	others
COc1ccc(C(=O)On2c(-c3ccc(Br)cc3)nc3ccccc3c2=O)cc1	.	.	.	56	.	66
Cc1nn(-c2ccccc2)c(C)c1/C=N\N1CCN(Cc2ccccc2Cl)CC1	/	/	.	/	/	/
CC1(C)CCCN(C(=O)c2ccc3c(c2NCCO)C(=O)c2ccccc2C3=O)C1	.	.	.	68	.	63
COc1cc(OC)cc(-c2nc3ccccc3c(=O)n2OC(=O)c2ccc(Br)cc2)c1	.	.	.	55	.	.	ATG4B confirm=.
CCn1c2ccccc2c2cc(C=NNC(=O)CSc3nc4ccccc4c(=O)n3-c3ccccc3)ccc21	/	/	.	/	/	/
O=C1C(=C(I)I)c2ccccc2-c2ccccc21	.	.	.	61	.	.	ATG4B confirm=57
COC(=O)COc1ccc(-c2ccc(F)cc2)cc1C=O	.	.	.	43.4	.	59.1
O=C(O)c1cccc(CSc2nc(-c3ccc(Cl)cc3)cc(C(F)(F)F)n2)c1	.	.	.	52	.	.	ATG4B confirm=62
Clc1ccccc1Nc1ncnc2c1nnn2Cc1ccccc1	.	.	.	56	.	58
CC(C)NC(=O)C1CCN(c2cncnc2)CC1	/	/	.	/	/	/
OC(c1ccccc1)(c1ccccc1)C1CCN(CCCNc2cccc(OC(F)(F)F)c2)CC1	/	/	.	/	/	/
COC(=O)/C(=C\Nc1ccc(Cl)c2ccccc12)c1ncc(C(F)(F)F)cc1Cl	.	.	/	.	.	/
CCOC(=O)C1=C(C(=O)OCC)C2N(Cc3ccc(C#N)cc3)c3ccccc3[C@@]23C[C@@H](C(=O)OC)N(S(=O)(=O)c2ccc(C#N)cc2)C3=N1 (stereo not given in full)	/	/	.	/	/	/
O=C(NCc1ccc(F)cc1)c1cnc2n(c1=O)CCS2	.	.	.	.	.	/
Clc1cccc(Cl)c1CNc1ccc(N2CCCC2)cc1	/	/	.	43	/	.	ATG4B confirm=64
CCCCCCCCCCCCCCC(O)C[N+](C)(CCO)CCO (stereo not given)	.	.	.	43	.	.	ATG4B confirm=64
O=C(O)c1ccc(N/N=C/c2ccc(OC(=O)c3ccccc3Cl)cc2)cc1	.	.	.	94	.	96
Oc1ccc(Br)cc1/C=N/N1CCCCC1	.	.	.	.	.	/
O=S(=O)(NCc1ccc(Cl)c(Cl)c1)c1cc(Cl)ccc1N1CC[C@@H](O)C1	/	/	.	/	/	/
COc1ccc(-c2nnc(Nc3ccc(CC(N)=O)cc3)c3ccccc23)cc1	.	.	.	93	.	92
Cc1ccc(C(C)NC(=S)NCc2ccc(F)cc2)cc1C (stereo not given)	.	.	.	.	.	/
Cc1ccccc1NC(=O)Nc1nnc(Cc2ccc([N+](=O)[O-])cc2)s1	.	.	.	.	.	/
COC(=O)c1ccc(C(=O)N2CCCC(Nc3ccc(C(C)C)cc3)C2)cc1 (stereo not given)	.	.	.	81	.	82
CCCc1cc(=O)[nH]c(SCC(=O)N2N=C(c3ccc(Cl)cc3)CC2c2ccco2)n1 (stereo not given)	.	.	.	48	.	.	ATG4B confirm=73
